{
  "source": "paper PMC9064899",
  "about": "(The FEBS journal, 2021)",
  "experiment_in_all_cases": "Cell-based UBIAD1 functional assay",
  "key": {"UBIAD1 G177E": {"molecular_target": "T1, UBIAD1 G177E (Homo sapiens, UniProt Q9Y5Z9, G177E)", "T1 sequence (Q9Y5Z9 1-338 G177E)": "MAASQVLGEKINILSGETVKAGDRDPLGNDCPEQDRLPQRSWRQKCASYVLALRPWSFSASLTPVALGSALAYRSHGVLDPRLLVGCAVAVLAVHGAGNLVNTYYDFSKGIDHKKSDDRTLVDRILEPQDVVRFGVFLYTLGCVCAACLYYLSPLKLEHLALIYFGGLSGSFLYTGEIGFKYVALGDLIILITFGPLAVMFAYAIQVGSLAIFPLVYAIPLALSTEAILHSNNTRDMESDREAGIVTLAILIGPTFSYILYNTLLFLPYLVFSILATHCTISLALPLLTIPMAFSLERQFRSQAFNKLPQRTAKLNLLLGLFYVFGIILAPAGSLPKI", "outline": "(§1)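 Wild-type or mutant human UBIAD1 in pCI-neo was transiently transfected into Ubiad1-knockout FIXgla-PC/HEK293 cells (DMEM/F12, 10% FBS). […] After 24 h, carboxylated FIXgla-PC in the medium was measured by ELISA. Activity was normalized to wild type (100%), and EC50 came from a curve fit. Mean ± SD, n=3 independent experiments.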"}, "UBIAD1 N102S": {"molecular_target": "T2, UBIAD1 N102S (Homo sapiens, UniProt Q9Y5Z9, N102S)", "T2 sequence (Q9Y5Z9 1-338 N102S)": "T1 sequence (Q9Y5Z9 1-338 G177E) with N102S, E177G", "outline": "as §1"}, "UBIAD1 G177R": {"molecular_target": "T3, UBIAD1 G177R (Homo sapiens, UniProt Q9Y5Z9, G177R)", "T3 sequence (Q9Y5Z9 1-338 G177R)": "T1 sequence (Q9Y5Z9 1-338 G177E) with E177R", "outline": "as §1"}, "UBIAD1 K181A": {"molecular_target": "T4, UBIAD1 K181A (Homo sapiens, UniProt Q9Y5Z9, K181A)", "T4 sequence (Q9Y5Z9 1-338 K181A)": "T1 sequence (Q9Y5Z9 1-338 G177E) with E177G, K181A", "outline": "as §1"}, "UBIAD1 D236A": {"molecular_target": "T5, UBIAD1 D236A (Homo sapiens, UniProt Q9Y5Z9, D236A)", "T5 sequence (Q9Y5Z9 1-338 D236A)": "T1 sequence (Q9Y5Z9 1-338 G177E) with E177G, D236A", "outline": "as §1"}, "wild-type UBIAD1": {"molecular_target": "T6, wild-type UBIAD1 (Homo sapiens, UniProt Q9Y5Z9)", "T6 sequence (Q9Y5Z9 1-338)": "T1 sequence (Q9Y5Z9 1-338 G177E) with E177G", "outline": "as §1"}, "UBIAD1 L67Q": {"molecular_target": "T7, UBIAD1 L67Q (Homo sapiens, UniProt Q9Y5Z9, L67Q)", "T7 sequence (Q9Y5Z9 1-338 L67Q)": "T1 sequence (Q9Y5Z9 1-338 G177E) with L67Q, E177G", "outline": "as §1"}},
  "note": "Substitutions are numbered along the chain they refer to. Values joined by “and” are separate entries in the source; they are usually repeats but may differ in a detail not shown here. Identical values can stand only once.",
  "data": [
    {"compound": "CC1=CC(=O)c2ccccc2C1=O", "note": "[vitamin K3, menadione]", "values": [
      {"measurement": "EC50", "setting": "UBIAD1 G177E", "result": "3.7 ± 0.5", "unit": "nM"},
      {"measurement": "Vitamin K-dependent carboxylation Activity ± SD", "setting": "UBIAD1 G177E; G177E, 1 μM vitamin K3", "result": "117.1 ± 4.5", "unit": "%"},
      {"measurement": "EC50", "setting": "UBIAD1 N102S", "result": "3.9 ± 0.3", "unit": "nM"},
      {"measurement": "Vitamin K-dependent carboxylation Activity ± SD", "setting": "UBIAD1 N102S; N102S, 1 μM vitamin K3", "result": "98.2 ± 3", "unit": "%"},
      {"measurement": "EC50", "setting": "UBIAD1 G177R", "result": "3 ± 0.3", "unit": "nM"},
      {"measurement": "Vitamin K-dependent carboxylation Activity ± SD", "setting": "UBIAD1 G177R; G177R, 1 μM vitamin K3", "result": "119.8 ± 1.2", "unit": "%"},
      {"measurement": "EC50", "setting": "UBIAD1 K181A", "result": "11.9 ± 0.4", "unit": "nM"},
      {"measurement": "Vitamin K-dependent carboxylation Activity ± SD", "setting": "UBIAD1 K181A; K181A, 1 μM vitamin K3", "result": "101.7 ± 3", "unit": "%"},
      {"measurement": "EC50", "setting": "UBIAD1 D236A", "result": "90 ± 17.6", "unit": "nM"},
      {"measurement": "Vitamin K-dependent carboxylation Activity ± SD", "setting": "UBIAD1 D236A; D236A, 1 μM vitamin K3", "result": "32% and 32.5 ± 0.9%"},
      {"measurement": "EC50", "setting": "wild-type UBIAD1", "result": "3.7 ± 0.4", "unit": "nM"},
      {"measurement": "Vitamin K-dependent carboxylation Activity ± SD", "setting": "wild-type UBIAD1; WT, 1 μM vitamin K3, WT normalized to 100%", "result": "100 ± 2.4", "unit": "%"},
      {"measurement": "EC50", "setting": "UBIAD1 L67Q", "result": "3.8 ± 0.8", "unit": "nM"},
      {"measurement": "Vitamin K-dependent carboxylation Activity ± SD", "setting": "UBIAD1 L67Q; L67Q, 1 μM vitamin K3", "result": "40.7 ± 2", "unit": "%"}
    ]}
  ]
}
